Experimental data published in ChEMBL document CHEMBL4831496, “Noncovalent EGFR T790M/L858R inhibitors based on diphenylpyrimidine scaffold: Design, synthesis, and bioactivity evaluation for the treatment of NSCLC” (Eur J Med Chem, 2021).

Legend:
[1] = molecular target: Epidermal growth factor receptor (Homo sapiens, UniProt P00533, L858R/T790M); assay: Inhibition of EGFR L858R/T790M double mutant (unknown origin) measured after 60 mins by ADP-Glo kinase based luminescence assay
[2] = molecular target: Epidermal growth factor receptor (Homo sapiens, UniProt P00533); assay: Inhibition of wild type EGFR (unknown origin) measured after 60 mins by ADP-Glo kinase based luminescence assay
Chain of Epidermal growth factor receptor (Homo sapiens, UniProt P00533) (P00533 whole entry): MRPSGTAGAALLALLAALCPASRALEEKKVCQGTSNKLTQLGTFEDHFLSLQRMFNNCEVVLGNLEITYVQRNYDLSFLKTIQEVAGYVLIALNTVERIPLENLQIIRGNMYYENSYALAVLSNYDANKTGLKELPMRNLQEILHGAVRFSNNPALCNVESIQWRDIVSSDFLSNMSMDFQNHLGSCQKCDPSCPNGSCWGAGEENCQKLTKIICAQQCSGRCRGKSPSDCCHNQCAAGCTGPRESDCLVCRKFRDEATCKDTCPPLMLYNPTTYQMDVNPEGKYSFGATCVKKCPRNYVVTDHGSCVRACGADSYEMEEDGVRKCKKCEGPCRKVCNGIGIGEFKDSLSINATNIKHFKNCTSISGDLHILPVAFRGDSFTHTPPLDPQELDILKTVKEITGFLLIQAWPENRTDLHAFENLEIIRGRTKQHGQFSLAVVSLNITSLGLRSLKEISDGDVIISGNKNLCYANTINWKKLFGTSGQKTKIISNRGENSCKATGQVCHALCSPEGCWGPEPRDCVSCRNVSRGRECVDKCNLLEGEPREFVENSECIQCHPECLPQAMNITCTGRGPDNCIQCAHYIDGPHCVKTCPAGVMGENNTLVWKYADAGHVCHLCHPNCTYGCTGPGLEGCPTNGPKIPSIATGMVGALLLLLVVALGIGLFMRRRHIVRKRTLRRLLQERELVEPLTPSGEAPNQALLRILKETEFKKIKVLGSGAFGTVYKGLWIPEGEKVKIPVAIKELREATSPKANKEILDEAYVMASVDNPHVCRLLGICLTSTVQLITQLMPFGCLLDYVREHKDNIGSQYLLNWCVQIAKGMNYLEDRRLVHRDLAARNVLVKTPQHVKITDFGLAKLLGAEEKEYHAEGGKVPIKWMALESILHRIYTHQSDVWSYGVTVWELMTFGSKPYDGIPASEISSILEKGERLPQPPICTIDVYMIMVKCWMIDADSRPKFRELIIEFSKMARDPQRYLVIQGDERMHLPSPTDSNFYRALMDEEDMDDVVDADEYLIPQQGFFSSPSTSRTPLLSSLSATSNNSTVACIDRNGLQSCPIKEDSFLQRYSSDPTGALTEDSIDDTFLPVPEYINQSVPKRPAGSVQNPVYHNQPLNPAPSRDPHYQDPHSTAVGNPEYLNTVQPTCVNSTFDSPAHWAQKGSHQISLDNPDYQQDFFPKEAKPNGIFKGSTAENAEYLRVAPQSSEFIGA

NCI-H1975 = assay: Antiproliferative activity against human NCI-H1975 cells harboring EGFR L858R/T790M mutant assessed as reduction in cell viability incubated for 72 hrs by CCK8 assay; assay type: functional, cell-based; conditions: NCI-H1975, 72 h
Procedure, shortened: (§1)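 Cells kept as monolayers at 37 °C, 5% CO2, seeded 3000-4000/well for 12 h, then exposed to compounds for 72 h. CCK-8 added for 1-2 h at 37 °C, absorbance read at 450 nm. Each dose run in triplicate, experiment repeated at least three times. IC50 taken from dose-response curves.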

L02 = assay: Antiproliferative activity against human L02 cells assessed as reduction in cell viability incubated for 72 hrs by CCK8 assay; assay type: cell-based; conditions: L02, 72 h
A-431 = assay: Cytotoxicity against human A-431 cells harboring wild type EGFR assessed as reduction in cell viability incubated for 72 hrs by CCK8 assay; assay type: cell-based; conditions: A-431, 72 h; procedure, shortened: as §1
A549 = assay: Antiproliferative activity against human A549 cells harboring KRAS G12S mutant assessed as reduction in cell viability incubated for 72 hrs by CCK8 assay; assay type: functional, cell-based; conditions: A549, 72 h; procedure, shortened: as §1
[3] = Cytotoxicity against human HBE cells assessed as reduction in cell viability incubated for 72 hrs by CCK8 assay; assay type: cell-based; procedure, shortened: as §1
ASPC1 = assay: Antiproliferative activity against human ASPC1 cells assessed as reduction in cell viability incubated for 72 hrs by CCK8 assay; assay type: functional, cell-based; conditions: ASPC1, 72 h; procedure, shortened: as §1
NCI-H23 = assay: Antiproliferative activity against human NCI-H23 cells harboring KRAS mutant assessed as reduction in cell viability incubated for 72 hrs by CCK8 assay; assay type: functional, cell-based; conditions: NCI-H23, 72 h; procedure, shortened: as §1
[4] = Selectivity index, ratio of IC50 for human A-431 cells harboring wild type EGFR (unknown origin) to IC50 for human NCI-H1975 cells harboring EGFR L858R/T790M mutant

Chain of Epidermal growth factor receptor (Homo sapiens, UniProt P00533, L858R/T790M) (P00533 25-1210 T790M/L858R limits assumed): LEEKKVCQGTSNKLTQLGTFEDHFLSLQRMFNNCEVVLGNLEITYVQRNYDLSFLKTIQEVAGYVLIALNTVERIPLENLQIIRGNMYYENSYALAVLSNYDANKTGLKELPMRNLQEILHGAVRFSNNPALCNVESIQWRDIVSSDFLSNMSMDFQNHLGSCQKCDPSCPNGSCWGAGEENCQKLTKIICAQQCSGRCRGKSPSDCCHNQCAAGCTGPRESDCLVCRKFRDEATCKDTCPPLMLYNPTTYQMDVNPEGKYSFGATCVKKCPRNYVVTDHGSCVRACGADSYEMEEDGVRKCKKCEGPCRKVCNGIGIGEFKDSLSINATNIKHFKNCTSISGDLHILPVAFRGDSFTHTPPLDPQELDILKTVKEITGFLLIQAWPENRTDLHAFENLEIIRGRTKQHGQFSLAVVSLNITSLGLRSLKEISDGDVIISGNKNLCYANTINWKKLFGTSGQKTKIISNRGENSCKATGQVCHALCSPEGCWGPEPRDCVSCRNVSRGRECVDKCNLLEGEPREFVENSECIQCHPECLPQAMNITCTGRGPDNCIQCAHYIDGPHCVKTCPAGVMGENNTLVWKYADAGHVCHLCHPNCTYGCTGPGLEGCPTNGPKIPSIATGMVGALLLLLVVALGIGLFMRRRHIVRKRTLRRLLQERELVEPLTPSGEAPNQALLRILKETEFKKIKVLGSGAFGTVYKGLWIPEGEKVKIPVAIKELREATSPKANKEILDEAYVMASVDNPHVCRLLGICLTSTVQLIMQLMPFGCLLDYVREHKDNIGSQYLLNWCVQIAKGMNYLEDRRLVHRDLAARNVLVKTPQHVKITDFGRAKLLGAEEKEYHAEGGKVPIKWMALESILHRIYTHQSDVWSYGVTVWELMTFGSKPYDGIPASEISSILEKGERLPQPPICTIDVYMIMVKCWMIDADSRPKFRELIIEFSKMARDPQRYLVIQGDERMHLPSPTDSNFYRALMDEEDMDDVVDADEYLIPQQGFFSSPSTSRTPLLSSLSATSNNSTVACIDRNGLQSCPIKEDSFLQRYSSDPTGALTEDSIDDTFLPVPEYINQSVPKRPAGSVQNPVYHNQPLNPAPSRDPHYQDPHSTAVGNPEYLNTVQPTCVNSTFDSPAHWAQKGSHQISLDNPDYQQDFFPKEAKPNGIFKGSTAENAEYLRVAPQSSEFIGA

SMILES	IC50 [1]	IC50 [2]	IC50 (NCI-H1975)	IC50 (A549)	IC50 (ASPC1)	IC50 (NCI-H23)	IC50 (L02)	IC50 (A-431)	IC50 [3]	Ratio IC50 [4]
CN1CCN(CCOc2ccc(Nc3ncc(Cl)c(Nc4ccccc4C(=O)NO)n3)cc2)CC1	6.82 nM	0.763 nM	822 nM	203 nM	244 nM	642 nM	1950 nM	692 nM	29800 nM	0.84
CNC(=O)c1ccccc1Nc1nc(Nc2ccc(NC(=O)CN3CCOCC3)c(C)c2)ncc1Cl	3.89 nM	–	333 nM	–	–	–	–	–	–	–
CNC(=O)c1ccccc1Nc1nc(Nc2ccc(N3CCC(C(=O)NO)CC3)cc2)ncc1Cl	49.9 nM	119 nM	329 nM	329 nM	499 nM	1540 nM	1730 nM	127 nM	12600 nM	0.39
CNC(=O)c1ccccc1Nc1nc(Nc2ccc(CN3CCC(C(=O)NO)CC3)cc2)ncc1Cl	117 nM	1.09 nM	245 nM	245 nM	374 nM	8420 nM	1280 nM	1160 nM	15900 nM	4.72
O=C(COc1ccc(Nc2ncc(Cl)c(Nc3ccccc3C(=O)NO)n2)cc1)NO	65.4 nM	50.2 nM	1110 nM	1110 nM	1580 nM	6400 nM	7870 nM	2060 nM	> 40000 nM	1.86
CNC(=O)c1ccccc1Nc1nc(Nc2ccc(OCCCN3CCC(C(=O)NO)CC3)cc2)ncc1Cl	45 nM	46.7 nM	156 nM	156 nM	< 156 nM	2110 nM	< 1250 nM	448 nM	8570 nM	2.88
CN1CCN(c2ccc(Nc3ncc(Cl)c(Nc4ccccc4C(=O)NO)n3)cc2)CC1	68.8 nM	6.56 nM	< 78.1 nM	< 78 nM	< 156 nM	217 nM	< 1250 nM	253 nM	22600 nM	>3.24

Continued, in another order:

IC50 [1]	IC50 [2]	IC50 (NCI-H1975)	IC50 (A549)	IC50 (ASPC1)	IC50 (NCI-H23)	SMILES	IC50 (L02)	IC50 (A-431)	IC50 [3]	Ratio IC50 [4]
199 nM	81.4 nM	> 10000 nM	–	–	–	O=C(O)c1ccccc1Nc1nc(Nc2ccc(OCC(=O)N3CCOCC3)cc2)ncc1Cl	15500 nM	–	–	–
16 nM	57.3 nM	129 nM	129 nM	530 nM	820 nM	O=C(NO)c1ccccc1Nc1nc(Nc2ccc(OCC(=O)N3CCOCC3)cc2)ncc1Cl	4810 nM	670 nM	20200 nM	5.19
116 nM	169 nM	109 nM	109 nM	1410 nM	801 nM	O=C(NO)c1ccccc1Nc1nc(Nc2ccc(N3CCOCC3)cc2)ncc1Cl	2190 nM	1580 nM	> 40000 nM	14.46
113 nM	126 nM	385 nM	385 nM	750 nM	1740 nM	O=C(CN1CCOCC1)Nc1ccc(Nc2ncc(Cl)c(Nc3ccccc3C(=O)NO)n2)cc1	2110 nM	1530 nM	> 40000 nM	3.98
0.245 nM	32 nM	2900 nM	–	–	–	CCOC(=O)c1ccccc1Nc1nc(Nc2ccc(OCC(=O)N3CCOCC3)cc2)ncc1Cl	30200 nM	–	–	–
98.8 nM	4.5 nM	< 78.1 nM	< 78 nM	< 156 nM	554 nM	O=C(NO)c1ccccc1Nc1nc(Nc2ccc(CN3CCOCC3)cc2)ncc1Cl	< 1250 nM	2430 nM	29100 nM	>31.08
64.8 nM	1.25 nM	321 nM	321 nM	1230 nM	665 nM	O=C(NO)c1ccccc1Nc1nc(Nc2ccc(OCCCN3CCOCC3)cc2)ncc1Cl	1730 nM	1400 nM	26500 nM	4.38
